Assay results reported in ChEMBL document CHEMBL4393703, “Organoseleno cytostatic derivatives: Autophagic cell death with AMPK and JNK activation” (Eur J Med Chem, 2019).

How the values were obtained:
[1] = Cytotoxicity against human 184B5 cells assessed as reduction in cell growth at 10 uM incubated for 48 hrs by MTT assay; assay type: cell-based; conditions: read-out: Activity
Summary of the method: (§1)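 Two-concentration MTT screen (10 and 100 µM; the 10 µM readings are the values here) run before full dose-response profiling. Cells seeded at 8,000–40,000 per well depending on cell size and left overnight, then exposed to compound for 48 h. MTT (2 mg/mL stock) added for 4 h, formazan dissolved in DMSO, absorbance read at 550 nm. Growth given as percent of untreated controls, averaged.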

MCF7 = assay: Antiproliferative activity against human MCF7 cells assessed as reduction in cell growth at 10 uM incubated for 48 hrs by MTT assay; assay type: functional; set-up: scale not given: the % may be the effect or the level left; summary of the method: as §1
K562 = assay: Antiproliferative activity against human K562 cells assessed as reduction in cell growth at 10 uM incubated for 48 hrs by MTT assay; assay type: functional; set-up: scale not given: the % may be the effect or the level left; summary of the method: as §1
PC-3 = assay: Antiproliferative activity against human PC3 cells assessed as reduction in cell growth at 10 uM incubated for 48 hrs by MTT assay; assay type: functional; set-up: scale not given: the % may be the effect or the level left; summary of the method: as §1
MOLT-4 = assay: Antiproliferative activity against human MOLT4 cells assessed as reduction in cell growth at 10 uM incubated for 48 hrs by MTT assay; assay type: functional; set-up: scale not given: the % may be the effect or the level left; summary of the method: as §1
CCRF-CEM = assay: Antiproliferative activity against human CCRF-CEM cells assessed as reduction in cell growth at 10 uM incubated for 48 hrs by MTT assay; assay type: functional; set-up: scale not given: the % may be the effect or the level left; summary of the method: as §1
[2] = Antiproliferative activity against human HTB-54 cells assessed as reduction in cell growth at 10 uM incubated for 48 hrs by MTT assay; assay type: functional; set-up: scale not given: the % may be the effect or the level left; summary of the method: as §1
[3] = Cytotoxicity against human BEAS2B cells assessed as reduction in cell growth at 10 uM incubated for 48 hrs by MTT assay; assay type: cell-based; conditions: BEAS-2B cells, read-out: Activity; summary of the method: as §1
HT-29 = assay: Antiproliferative activity against human HT-29 cells assessed as reduction in cell growth at 10 uM incubated for 48 hrs by MTT assay; assay type: functional; set-up: scale not given: the % may be the effect or the level left; summary of the method: as §1

Compound | inhibition at 48 h, 10 µM [1] | Activity (MCF7) | Activity (K562) | Activity (PC-3) | Activity (MOLT-4) | Activity (CCRF-CEM) | Activity [2] | inhibition at 48 h, 10 µM [3] | Activity (HT-29)
O=C(O)c1ccccc1C(=O)Nc1ccc([Se][Se]c2ccc(NC(=O)c3ccccc3C(=O)O)cc2)cc1 | 93.4% | 107.45% | 95.27% | 98.48% | 96.04% | 84.92% | 100.9% | 63.7% | 98.98%
O=C(O)CCC(=O)Nc1ccc([Se][Se]c2ccc(NC(=O)CCC(=O)O)cc2)cc1 | 80.2% | 69.66% | 105.24% | 70.9% | 83.23% | 80.57% | 88.05% | 76.6% | 91.61%
O=C(O)C1CCCCC1C(=O)Nc1ccc([Se][Se]c2ccc(NC(=O)C3CCCCC3C(=O)O)cc2)cc1 (configuration not stated) | 55% | 74.45% | 111.58% | 116.42% | 101.94% | -33.59% | 95.11% | 91% | 99.45%
